In ChEMBL document CHEMBL1143287, “Quinazolin-2-ylamino-quinazolin-4-ols as novel non-nucleoside inhibitors of bacterial DNA polymerase III” (Bioorg Med Chem Lett, 2009):
pIC50: −log10 of the molar value. In brackets after ≈: the same amount, converted by molar mass. Activity calls are given as the source filed them. The calls are words filed in the database; no cut-off is given here.

Tests used:
[1] = (§1) Inhibition of Streptococcus pyogenes DNA polymerase 3
In short: (§2)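 S. pyogenes DNA polymerase III holoenzyme system reconstituted in 96- or 384-well format; inhibition read as prevention of duplex DNA formation, detected by fluorescence.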

Streptococcus pneumoniae = assay: Antibacterial activity against Streptococcus pneumoniae ATCC 49619 by broth microdilution assay; format: functional
Staphylococcus aureus [2] = assay: Antibacterial activity against Staphylococcus aureus ATCC 29213 by broth microdilution assay; format: functional
[3] = Inhibition of mammalian DNA polymerase […] delta
Staphylococcus aureus [4] = assay: Antibacterial activity against Staphylococcus aureus ATCC 29213 by broth microdilution assay in presence of 50% human serum; format: functional
Staphylococcus aureus [5] = assay: Antibacterial activity against Staphylococcus aureus infected in mouse assessed as protection against bacterial infection at 25 mg/kg, ip administered as single dose measured 1 hr postinjection; format: functional; details: route intraperitoneal
Streptococcus pyogenes = assay: as §1; in short: as §2

pIC50 [1]	MIC (Staphylococcus aureus [4]) [µg/mL]	pIC50 [3]	SMILES	other results
4.11	64	5.72	COc1ccc2nc(Nc3nc(O)c4ccc(F)cc4n3)nc(C)c2c1	
5.51			COc1cccc2c(C)nc(Nc3nc(O)c4ccccc4n3)nc12	MIC (Streptococcus pneumoniae): 0.25 µg/mL (≈ 0.75 µM); MIC (Staphylococcus aureus [2]): 0.5 µg/mL (≈ 1.5 µM)
6.40	2	6.40	COc1ccc2nc(Nc3nc(O)c4ccc(N(C)C)cc4n3)nc(C)c2c1	
4.15			COc1ccc2c(C)nc(Nc3nc(O)c4ccccc4n3)nc2c1	MIC (Streptococcus pneumoniae): 32 µg/mL (≈ 96 µM); MIC (Staphylococcus aureus [2]): 32 µg/mL (≈ 96 µM)
5.26		5.30	COc1ccc2nc(Nc3nc(O)c4ccc(NC(C)=O)cc4n3)nc(C)c2c1	
6.40	1	6.40	CCNc1ccc2c(O)nc(Nc3nc(C)c4cc(OC)ccc4n3)nc2c1	
6.15	2	5.92	COc1ccc2nc(Nc3nc(O)c4c(C)cccc4n3)nc(C)c2c1	
5.06		4.83	COc1ccc2nc(Nc3nc(O)c4cc([N+](=O)[O-])ccc4n3)nc(C)c2c1	

The next lines start with the molecule.

SMILES	pIC50 [1]	MIC (Staphylococcus aureus [4]) [µg/mL]	pIC50 [3]	other results
Cc1cc2nc(Nc3nc(O)c4ccccc4n3)nc(C)c2cc1C	4.57			MIC (Streptococcus pneumoniae): 1 µg/mL (≈ 3.02 µM); MIC (Staphylococcus aureus [2]): > 64 µg/mL
COc1ccc2nc(Nc3nc(O)c4cccc(OC)c4n3)nc(C)c2c1	< 4.00	2		Activity [3]: inactive
COc1ccc2nc(Nc3nc(O)c4ccc([N+](=O)[O-])cc4n3)nc(C)c2c1	< 4.00	64	6.40	
COc1ccc2nc(Nc3nc(O)c4ccc(Cl)cc4n3)nc(C)c2c1	< 4.00			Activity [3]: inactive; Activity (Staphylococcus aureus [4]): inactive
COc1ccc2nc(Nc3nc(O)c4ccccc4n3)nc(C)c2c1	5.32			MIC (Streptococcus pneumoniae): 0.25 µg/mL (≈ 0.75 µM); MIC (Staphylococcus aureus [2]): 0.5 µg/mL (≈ 1.5 µM)
CNc1ccc2c(O)nc(Nc3nc(C)c4cc(OC)ccc4n3)nc2c1	6.30	1	6.70	
COc1ccc2nc(Nc3nc(O)c4ccc(N)cc4n3)nc(C)c2c1	5.33	1	5.31	
Cc1ccc2nc(Nc3nc(O)c4ccccc4n3)nc(C)c2c1	3.68			MIC (Streptococcus pneumoniae): 16 µg/mL (≈ 50.4 µM); MIC (Staphylococcus aureus [2]): 32 µg/mL (≈ 101 µM)
COc1ccc2c(O)nc(Nc3nc(C)c4cc(OC)ccc4n3)nc2c1	5.42	2	5.74	
COc1cc2nc(Nc3nc(O)c4ccccc4n3)nc(C)c2cc1OC	5.70			MIC (Streptococcus pneumoniae): 1 µg/mL (≈ 2.75 µM); MIC (Staphylococcus aureus [2]): 4 µg/mL (≈ 11 µM)
COc1ccc2nc(Nc3nc(O)c4cc(C)ccc4n3)nc(C)c2c1	5.55	2	5.77	
COc1ccc2nc(Nc3nc(O)c4c(OC)cccc4n3)nc(C)c2c1	6.22	2	6.00	
COc1ccc2nc(Nc3nc(O)c4c(Cl)cccc4n3)nc(C)c2c1	6.25	1	6.05	
COc1ccc2nc(Nc3nc(O)c4ccc(C)cc4n3)nc(C)c2c1	5.43	1	5.70	Activity (Staphylococcus aureus [5]): 50%
COc1cc2nc(Nc3nc(OC)c4ccccc4n3)nc(C)c2cc1OC				Activity (Streptococcus pyogenes): inactive
COc1cc2nc(N(C)c3nc(OC)c4ccccc4n3)nc(C)c2cc1OC				Activity (Streptococcus pyogenes): inactive
